We go through two compounds from ChEMBL document CHEMBL4130618, “Paralithocins, Antimicrobial Peptides with Unusual Disulfide Connectivity from the Red King Crab, Paralithodes camtschaticus” (2018).

In brackets after ≈: the same amount, converted by molar mass.

Holding throughout (type): functional
Assay [1] has as its system Escherichia coli. The assay can be described thus: Antibacterial activity against Escherichia coli ATCC 25922 measured after 24 hrs. Conditions: ATCC 25922, 24 h. The method in brief:
(§1)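 Purified native peptide in 2-fold serial dilutions in double-distilled water (1.6–100 μM). 50 μL was mixed with an equal volume of actively growing bacteria (5 × 10^3 cells/well) in Mueller Hinton broth and incubated 24 h at 37 °C. Growth was followed by OD. MIC is the lowest concentration giving OD <50% of the water growth control, read at control OD ≈0.3.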

Assay [2] has as its system Aeromonas salmonicida. The assay can be described thus: Antibacterial activity against Aeromonas salmonicida AL2020 measured after 72 hrs. Conditions: AL2020, 72 h. The procedure, abridged:
(§2)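 Marine strains were grown in Mueller Hinton broth. Peptide in 2-fold dilutions in double-distilled water (1.6–100 μM, up to 200 μM for selected marine strains), 50 μL plus an equal volume of growing bacteria at 5 × 10^3 cells/well, 72 h at 12 °C. OD was monitored. MIC is the lowest concentration giving OD <50% of the water growth control.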

In assay [3] the test system is Pseudomonas aeruginosa. Put plainly: Antibacterial activity against Pseudomonas aeruginosa […] measured after 24 hrs. The method in brief:
as §1

For assay [4], the system named is Yersinia ruckeri. Put plainly: Antibacterial activity against Yersinia ruckeri CCUG 14190 measured after 72 hrs. Particulars: CCUG 14190, 72 h. The procedure, abridged: as §2
The test system of assay [5] is Carnobacterium mobile. The assay can be described thus: Antibacterial activity against Carnobacterium mobile measured after 72 hrs. The procedure, abridged: (§3)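 Carnobacteria were grown in modified tryptic soy broth with 5% glucose and 2% NaCl. 2-fold peptide dilutions in double-distilled water (1.6–100 μM, up to 200 μM for selected marine strains), 50 μL mixed 1:1 with growing cells (5 × 10^3/well), incubated 72 h at 12 °C. MIC is the lowest concentration with OD below 50% of the water growth control.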

Assay [6] relates to Carnobacterium divergens. Put plainly: Antibacterial activity against Carnobacterium divergens measured after 72 hrs. The method in brief:
as §3

The subject of assay [7] is Carnobacterium funditum. The assay can be described thus: Antibacterial activity against Carnobacterium funditum CCUG 34644 measured after 72 hrs. Particulars: CCUG 34644, 72 h. The procedure, abridged:
as §3

Assay [8] relates to Corynebacterium glutamicum. The assay can be described thus: Antibacterial activity against Corynebacterium glutamicum ATCC 13032 measured after 24 hrs. Particulars: ATCC 13032, 24 h. The method in brief: as §1
For assay [9], the system named is Carnobacterium maltaromaticum. Put plainly: Antibacterial activity against Carnobacterium maltaromaticum CCUG 34645 measured after 72 hrs. Particulars: CCUG 34645, 72 h. The procedure, abridged: as §3
The subject of assay [10] is Vibrio anguillarum. The assay can be described thus: Antibacterial activity against Listonella anguillarum AL104 measured after 72 hrs. Particulars: AL104, 72 h. The method in brief: as §2
In assay [11] the test system is Staphylococcus aureus. The assay can be described thus: Antibacterial activity against Staphylococcus aureus ATCC 9144 measured after 24 hrs. Particulars: ATCC 9144, 24 h. The method in brief:
as §1

The term MIC denotes the smallest concentration in the dilution series that meets the test's criterion for growth inhibition. The low end stands for inhibition by little substance, the high end for a need for much substance. With `CC[C@H](C)[C@@H]1NC(=O)[C@H](CO)NC(=O)[C@H](CO)NC(=O)[C@@H](NC(=O)[C@H](CO)NC(=O)[C@@H]2CCCN2C(=O)[C@H](CCC(N)=O)NC(=O)[C@H](CCC(N)=O)NC(=O)[C@@H](N)Cc2c[nH]c3ccccc23)CSSC[C@@H](C(=O)N[C@@H](CCCNC(=N)N)C(=O)N[C@@H](CCCNC(=N)N)C(=O)NCC(=O)N2CCC[C@H]2C(=O)N[C@H](C(=O)N[C@@H](Cc2ccc(O)cc2)C(=O)O)[C@@H](C)CC)NC(=O)[C@H](CO)NC(=O)[C@H](C)NC(=O)[C@@H]2CSSC[C@H]3NC(=O)[C@H](C)NC(=O)[C@H](CO)NC(=O)[C@H](CCCCN)NC(=O)CNC(=O)[C@@H]4CSSC[C@H](NC(=O)[C@H](CCCNC(=N)N)NC(=O)CNC(=O)[C@H](CO)NC(=O)[C@H](Cc5ccc(O)cc5)NC(=O)[C@H](CO)NC(=O)[C@H]([C@@H](C)CC)NC3=O)C(=O)NCC(=O)N[C@@H](CSSC[C@H](NC1=O)C(=O)N[C@@H](CC(=O)O)C(=O)N[C@@H](Cc1ccc(O)cc1)C(=O)N[C@@H](CO)C(=O)N4)C(=O)N2`, the MIC in assay [1] was over 100 µM; in assay [2], 200 µM (≈ 816 µg/mL); in assay [3] it was over 100 µM; in assay [4], over 100 µM; in [5] it was 100 µM (≈ 408 µg/mL); in assay [6] it was 200 µM (≈ 816 µg/mL). Besides, the MIC was 200 µM (≈ 816 µg/mL) in assay [7]; 50 µM (≈ 204 µg/mL) in [8]; 200 µM (≈ 816 µg/mL) in assay [9]; over 100 µM in [10]; over 100 µM in [11].

For H-SWLSKTAKKLENSAKKRISEGIAIAIQGGPR-OH, the MIC in assay [1] was found to be 1.6 µM; in assay [2], 3.1 µM; in assay [3], 1.6 µM; in [4] it was 0.8 µM; in [5] it was 6.3 µM; in assay [6], 25 µM. The MIC in [7] is 25 µM; in assay [8], 1.6 µM; in assay [9] it was 50 µM; in [10], 1.6 µM; in [11], 100 µM.
